Experiment: Toxicity liver stage against HepG2, at 10uM
Format: cell-based
Set-up: test concentration 10 uM, cell line HepG2-A16-CD81EGFP
Settings: human, HepG2-A16-CD81EGFP cells; read-out: INHIBITION
In short: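 Uninfected HepG2-A16-CD81EGFP cells, 3 × 10^3 per well, 1536-well, plated on prespotted compound at 10 μM final, parasite-free screening media added to match infected plates; puromycin 10 μM positive, DMSO 0.5% negative; run in parallel with 48 h PbLuc assay at 37 °C, 5% CO2; viability by CellTiter-Glo luminescence, normalized to controls.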

SMILES | cytotoxicity at 10 µM
O=c1c2ccccc2nc2n1C(CSc1ccc(Br)cc1)CN2 (stereo not given) | 6.76%
N#Cc1c(F)cccc1N1CCC(NS(=O)(=O)c2cccs2)CC1 | -7.39%
COc1cc(CNCC(O)c2ccc(F)c(F)c2)cc2c1OCO2 (stereo not given) | -8.28%
CN1CCN(CCCNC(=O)c2nc3ccccc3c(=O)[nH]2)CC1 | -5.46%
COC(=O)[C@H](CC(C)C)NC(=O)c1snnc1-c1ccc(OC)cc1 | 10.1%
CCn1c(=O)nc(N)c2c(-c3ccc(OC)cc3)csc21 | -32.8%
CC(=O)N1CCc2ccc(NC(=O)c3cn(C)nn3)cc2C1 | 5.45%
Cc1oncc1C(=O)N1CCC2(C1)CN(c1cccnc1)C(=O)CN2C (stereo not given) | -5.26%
CSc1[nH]nc(NC(=O)c2cccs2)c1C#N | -1.04%
COc1ccc(-n2nnnc2C2(NCc3ccco3)CCCCC2)cc1 | 9.65%
Cc1ccc(-c2noc(C3CCN3C(=O)c3ccn(C)n3)n2)s1 (stereo not given) | 3.56%
CN1C[C@@H](C(=O)NC2CCCC2)[C@@]2(COc3ccc(F)cc3C2=O)C1 | 2.1%
CN1CCN(C(=O)[C@@H]2CN(C)C[C@]23COc2ccc(F)cc2C3=O)CC1 | 3.06%
CCN1CCC(N2CCC(c3nc(C)cc(C)n3)C2)CC1 (stereo not given) | 5.15%
CC(=O)N1CCC(c2cncc(N3CCC(O)C3)n2)CC1 (stereo not given) | 5.57%
CN(C)S(=O)(=O)N1CCCC(C)(c2ncc(C(N)=O)s2)C1 (stereo not given) | -2.36%
Cn1cc(CN2CCOC(c3cccc(-c4cccc(F)c4)n3)C2)cn1 (stereo not given) | -11.1%
Oc1cc(-c2cccs2)nc(C2CCCN(CC3=CCCOC3)C2)n1 (stereo not given) | -5.56%
O=S1(=O)NC2(CCCN(CCc3ccccc3)C2)COc2ccccc21 (stereo not given) | 7.47%
Cn1cc(CNCC(c2ccc(Cl)cc2)n2cccn2)cn1 (stereo not given) | 1.21%
CCOC(C)C(=O)Nc1ccnn1-c1ccccc1C (stereo not given) | -7.89%
COc1cccc(CCNC(=O)c2ccc(=O)n(C)c2)c1 | -9.08%

SMILES | cytotoxicity at 10 µM
CCOc1cccc(CCNC(=O)NC2CCc3[nH]ncc3C2)n1 (stereo not given) | 8.95%
CC(Cn1cccn1)Nc1cnc2ccccc2n1 (stereo not given) | -7.67%
N#CCCN(Cc1ccco1)C(=O)C1CCCc2ccccc21 (stereo not given) | -4.27%
N#Cc1cccc(NC(=O)N(CC(F)F)C2CC2)c1 | -16.1%
CNS(=O)(=O)c1ccc(CNC(=O)Nc2cc(C)on2)s1 | -2.34%
CC(C)(C)c1cnc(CN2CCN(c3ncccn3)CC2)o1 | -18.1%
CCC(NC(=O)c1cc(OC)c2c(c1)OCCO2)c1cccs1 (stereo not given) | -6.66%
CC(C)n1ccc(C(=O)NCC(O)c2c(Cl)cccc2Cl)n1 (stereo not given) | 1.81%
CC(C)c1n[nH]c(C2CN(Cc3ncc[nH]3)CCO2)n1 (stereo not given) | 1.95%
Cc1nn(CC(C)C)c(C)c1CC(=O)N1CCCC(CNS(C)(=O)=O)C1 (stereo not given) | 0.246%
CCOCCOCc1cccc(CNc2cncc(-n3cccn3)n2)c1 | 7.74%
CC(C)(C)OC(=O)NC(C)(C)c1noc(CSc2ccccn2)n1 | 9.18%
Cc1noc(C)c1CN(C)C(=O)NCCOc1ccc(F)cc1F | -0.0414%
Cc1cc(S(=O)(=O)Nc2cccc(OC(F)F)c2)sc1C(=O)O | -0.229%
CC(NC(=O)C1=NN(C)C(=O)CC1)c1cccc(Cl)c1 (stereo not given) | -2.45%
COCCNC(=O)CN(C)CCn1nc2ccccn2c1=O | -156%
CC(c1nc(C(C)(C)C)no1)N1CCN(c2ccc(C#N)cn2)CC1 (stereo not given) | 3.84%
COC(=O)NCCC(=O)NCC1(c2cccc(Cl)c2)CC1 | -4.31%
CS(=O)(=O)Cc1cc(F)ccc1NCc1nnsc1Cl | -12.2%
Cc1cccc(C(=O)N2CCCN(CCc3scnc3C)CC2)c1 | -2.52%
CS(=O)(=O)Cc1ccc(NC(=O)c2cccnc2)cc1F | -1.53%
N#Cc1cc(NS(=O)(=O)CC2CCCCO2)ccc1F (stereo not given) | -14.1%

SMILES | cytotoxicity at 10 µM
Cc1csc(N2CCN(Cc3cnc4c(c3)c(C)nn4C)CC2)n1 | -0.54%
Cn1cc(NC(=O)Nc2ccc3c(c2)OCO3)cn1 | -0.37%
O=C(NCCCc1nc(=O)[nH][nH]1)Nc1ccc(Cl)cc1 | -54.9%
COCCC(=O)Nc1nccn1Cc1ccc(Br)cc1 | -47.2%
Cc1ccc(C(=O)N(C)CCNS(C)(=O)=O)cc1Br | -45.8%
COc1cc(OC)c(CNC(=O)NCC(=O)N2CCCC2)c(OC)c1 | 10.4%
Cc1nc(C)n(CC2CCCN(CCc3ccncc3)C2)n1 (stereo not given) | -23%
CNC(=O)[C@H]1C[C@@H]2CN(C(=O)c3cnc(C)cn3)C[C@@H]2N1C | -108%
CN(C)CC(=O)N1Cc2nc(C(=O)NCc3ccccc3)oc2C1 | -81.5%
CCN1CCc2nc(N3CCOCC3)nc(NC(C)C)c2C1 | -112%
Cc1nccn1CCCn1c(=O)cnc2ccccc21 | 1.53%
CCCc1cc(C(=O)N(Cc2cccnc2)C[C@@H]2CCC(=O)N2)no1 | 6.82%
O=C(O)CCc1cn(C2CCN(c3ncccc3Cl)CC2)nn1 | -49.3%
O=C(CCc1cc2n(n1)CCCN(CCc1ccccc1)C2)NC1CC1 | 12%
Cc1[nH]c(-c2ccccc2)nc1C(=O)N1CC[C@H](CO)[C@@H](O)C1 | 76.5%
COc1cccc(N2CCN(Cc3ccc4occc4c3)CC2=O)c1 | 24%
Cc1ccc(CN2CCCC(c3nnc(CN4CCCCC4)n3C)C2)s1 (stereo not given) | -2.46%
Cc1nsc(NC(=O)N2CCc3sccc3C2)n1 | 18.5%
Cc1oc(-c2ccoc2)nc1CN1CCCCC1CCn1cccn1 (stereo not given) | -3.65%
CCC[C@H]1CN(S(C)(=O)=O)C[C@@H]1NC(=O)c1ccc(COC)cc1 | 1.1%
CCNC(=O)[C@@H]1C[C@@H](N)CN1Cc1ccc(-c2ccccc2C#N)o1 | -50.1%
CN(C)C(C(=O)N1CCC(C#N)CC1)c1ccccc1F (stereo not given) | -3.59%

SMILES | cytotoxicity at 10 µM
CN1CCC(N(C)CCC(=O)N2CCC(OCc3ccccc3)CC2)C1 (stereo not given) | -6.35%
CC(C)c1nnc(CN2CCCC3(CC2)CN(C)C(=O)O3)o1 (stereo not given) | -1.52%
CC(C)c1ccc(CC(=O)N2CCCC3(CN(C)C(=O)O3)C2)cc1 (stereo not given) | 16.2%
CCc1nc(C)c(CN2CCOC(Cc3ccccc3Cl)C2)[nH]1 (stereo not given) | -0.527%
CCO[C@H]1C[C@@H](O)C12CCN(C(=O)CN1CCCCCC1=O)CC2 | 2.71%
Cc1cc(-c2cc(C3CCOC3)c(C#N)c(N)n2)ccc1Cl (stereo not given) | -0.611%
CC(C)(C)c1cc(CN2CCOC(CCc3ccccc3)C2)n[nH]1 (stereo not given) | -5.34%
c1ccc2c(c1)nnn2CCCNC1CCOC2(CCOCC2)C1 (stereo not given) | -4.66%
O=S1(=O)COCCN1CCCOc1ccc(F)cc1 | 3.57%
Cc1cccc(=O)n1CCC(=O)N1CCC2(CC1)OCCCC2O (stereo not given) | -1.95%
CN(C)Cc1nnc(C2CCCN(c3ncccc3F)C2)n1C (stereo not given) | 7.36%
CC(C)=CCN1CCN(Cc2nccn2C)[C@H]2CS(=O)(=O)C[C@H]21 | -2.76%
COCCOC1CCN(C(C(=O)O)c2ccc(F)c(Cl)c2)CC1 (stereo not given) | 9.84%
COc1ccc(-c2n[nH]cc2CN(C)Cc2nnc(C)o2)c(F)c1 | -3.01%
Cc1ccccc1N1CCN(C(=O)Cn2ccnc2)CC1=O | -1.86%
COc1ccc([C@@H]2CN(Cc3cccnc3N)C[C@H]2NC(C)=O)cc1 | 0.0652%
Cc1ccccc1OCC1CCCN(C(=O)CN(C)C2CCNCC2)C1 (stereo not given) | -5.54%
CNC(=O)C(C)(C)NC(=O)c1cc(OCC2CCC2)cc(C(=O)OC)c1 | -8.97%
CCc1nc(C2CCCN2C(=O)c2ccc(N(C)C)nn2)no1 (stereo not given) | -11.4%
Cc1ccc(C(=O)N2CCCC(n3cccn3)C2)cc1S(C)(=O)=O (stereo not given) | -4.63%
COCc1ccc(C(=O)NCCCNc2ccc(C(F)(F)F)cn2)cc1 | 2.13%
O=C(CCc1cccc(F)c1F)N1CCCC(n2cncn2)C1 (stereo not given) | -20.2%

SMILES | cytotoxicity at 10 µM
Cc1ccccc1C(=O)NCc1ccnc(N(C)C)c1 | -8.84%
CN(Cc1coc(-c2ccccc2)n1)C1CCCN(c2cccnn2)C1 (stereo not given) | -14%
CCc1cnc(CNc2ccc(C(=O)N3CCCC(C)C3)cc2C)o1 (stereo not given) | -3.58%
Cc1noc(CN2CCN(Cc3cccs3)CC2)n1 | -6.23%
COc1cc(CN(C(=O)Nc2cccnc2OC)C2CC2)ccc1O | -2.14%
COCc1nc(C(=O)N2CCCCC2Cn2cccn2)cs1 (stereo not given) | -19.1%
Cc1[nH]ncc1C(=O)N1CCCC(c2cc(C(F)(F)F)[nH]n2)C1 (stereo not given) | -7.2%
Cn1cnc(S(=O)(=O)NCCCN2CCCCCC2)c1Cl | -9.53%
CN1CCOC(CNC(=O)Cc2ccccc2F)C1 (stereo not given) | -3.87%
CS(=O)(=O)c1ccc(NC(=O)NCc2ccc3c(c2)CCC3)cn1 | -4.92%
CC(C)(C)c1n[nH]c(C2CN(C(=O)CCc3cscn3)CCO2)n1 (stereo not given) | -17.3%
CC1CCCCN1C(=O)CN1CCN(c2ccc3nncn3n2)CC1 (stereo not given) | 1.48%
CCN(CC)C(=O)CN1CCc2nc(C3CCNCC3)nc(NC)c2C1 | -5.46%
COc1ccc(-c2cc(C3CCNCC3)ccn2)cc1 | 0.288%
O=C(c1ccco1)N1CC[C@@H]2O[C@H](COCCN3CCCC3)CC[C@@H]21 | -100%
Cc1ccc(CN2CC[C@H]3OCC[C@@H](C(=O)NC4CC4)[C@@H]3C2)o1 | 5.81%
Cc1ccc(CNC(c2cccc(F)c2)c2nccn2C)o1 (stereo not given) | 5.48%
CNC(=O)[C@@]12CCO[C@@H]1CCN(S(=O)(=O)c1cccnc1)C2 | -3.3%
Cc1cccc(COC[C@@H]2CC[C@H]3[C@H](CCN3C(=O)CC3CC3)O2)n1 | -64.8%
CN(C)CC1CN(Cc2ccc(F)cc2)Cc2nccn2C1 (stereo not given) | -71.1%
CC(C)C(N)CNS(=O)(=O)Cc1cccc2cccnc12 (stereo not given) | -9.32%
CN1C(=O)[C@@H]2CC[C@H]1CN(S(=O)(=O)c1ccc(Cl)cc1Cl)C2 | 1.47%
